Reference: the array DNA melting data of Ke et al. (doi:10.1101/2024.01.08.574731)

Key:
[1] = melting temperature; fluorescence melt of hairpins on a sequencing array, two-state fit, raised by 9.35 °C to match UV melts; settings: sodium 0.088 M
How it was run: (§1)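 Library hairpins on a sequenced MiSeq flow cell carried annealed Cy3 and quencher oligos, and their Cy3 fluorescence was imaged in 50 mM Na-HEPES pH 8.0 with 25 mM NaCl, in 2.5 °C steps up to 60 °C. Signals were normalised to Cy3 before quenching and to control constructs. Melting temperature and folding enthalpy were obtained from bootstrapped two-state fits, combined by inverse-variance weighting across four replicates, and the fitted temperatures were then raised by 9.35 °C to match UV melts.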

[2] = folding enthalpy; higher = less favourable; fluorescence melt of hairpins on a sequencing array, two-state fit; settings: sodium 0.088 M
How it was run: as §1

GCAATGCGAAAGCGTCGC ((.(.((....)).).))
Tm [1]: 45.4 °C
folding enthalpy [2]: -19.3 kcal/mol

GATCCTCAACAGGATC ((((((....))))))
Tm [1]: 48.7 °C
folding enthalpy [2]: -37.2 kcal/mol

GCCACAGGAAACTATGGC ((((.((....)).))))
Tm [1]: 39.3 °C
folding enthalpy [2]: -31.8 kcal/mol

GGGAACCGAAAGGTCCCC (((.(((....))).)))
Tm [1]: 58.1 °C
folding enthalpy [2]: -25.4 kcal/mol

GGCTAAGGAAACTTGGCC (((.(((....))).)))
Tm [1]: 50.4 °C
folding enthalpy [2]: -29.6 kcal/mol

GGAATCGAAAGATCTCC ((((((....))).)))
Tm [1]: 30.8 °C
folding enthalpy [2]: -18.4 kcal/mol

GTGTAAGGAAACTCACAC ((((.((....)).))))
Tm [1]: 32.8 °C
folding enthalpy [2]: -16.9 kcal/mol

GATCTTGCAAAGATC ((((((...))))))
Tm [1]: 55 °C
folding enthalpy [2]: -41 kcal/mol

GAACCCGGAAACGAGTTC ((((.((....)).))))
Tm [1]: 40.8 °C
folding enthalpy [2]: -27.2 kcal/mol

GATCATAGGAATGATC ((((((....))))))
Tm [1]: 44.3 °C
folding enthalpy [2]: -26 kcal/mol

GTCAGCGAAAGCTGTGAC ((((((....)))..)))
Tm [1]: 39.5 °C
folding enthalpy [2]: -10.3 kcal/mol

GTGCTGGGAAACTGGCAC ((((..(....)..))))
Tm [1]: 49.7 °C
folding enthalpy [2]: -26.2 kcal/mol

GGGGGAGGAAACCCCCCC (((((.(....).)))))
Tm [1]: 55.1 °C
folding enthalpy [2]: -20.1 kcal/mol

GAAGGGGAAACCCTTC ((((((....))))))
Tm [1]: 53.8 °C
folding enthalpy [2]: -28.6 kcal/mol

GGATCTCCGAAAGGATCC (((..(((....))))))
Tm [1]: 42.1 °C
folding enthalpy [2]: -23.8 kcal/mol

GGGGCAGGAAACTGCTCC ((.((((....)))).))
Tm [1]: 60.2 °C
folding enthalpy [2]: -36.6 kcal/mol

GATTGGCGAAAGCCATC (((.(((....))))))
Tm [1]: 41.3 °C
folding enthalpy [2]: -9.48 kcal/mol

GATCTTTTAAAGATC ((((((...))))))
Tm [1]: 43.8 °C
folding enthalpy [2]: -30.9 kcal/mol

GTATCAGGAAACTGATAC (((((((....)))))))
Tm [1]: 54.6 °C
folding enthalpy [2]: -39.3 kcal/mol

GAGTACGAAAGTAGGCTC ((((((....)))..)))
Tm [1]: 36.1 °C
folding enthalpy [2]: -19.6 kcal/mol

GATCATCAAATGATC ((((((...))))))
Tm [1]: 41.1 °C
folding enthalpy [2]: -25.1 kcal/mol

GCGCAGCGAAAGCGTCGC (((..((....))..)))
Tm [1]: 58.9 °C
folding enthalpy [2]: -13.3 kcal/mol

GATCGGTTTACCGATC ((((((....))))))
Tm [1]: 68.6 °C
folding enthalpy [2]: -37.4 kcal/mol

GATCTGCGCCCAGATC ((((((....))))))
Tm [1]: 48.4 °C
folding enthalpy [2]: -29.2 kcal/mol

GGCCCTGCGAAAGCAGCC (((..(((....))))))
Tm [1]: 36.9 °C
folding enthalpy [2]: -8.71 kcal/mol

GATCGCTGATGCGATC ((((((....))))))
Tm [1]: 67.2 °C
folding enthalpy [2]: -34.8 kcal/mol

GATAGCCGAAAGGCAATC (((.(((....))).)))
Tm [1]: 46 °C
folding enthalpy [2]: -19.1 kcal/mol

CGAACGAAAGTTCG (((((....)))))
Tm [1]: 68.7 °C
folding enthalpy [2]: -29.2 kcal/mol

GATCGTAGAAACGATC ((((((....))))))
Tm [1]: 51.1 °C
folding enthalpy [2]: -35.2 kcal/mol

GCGACGGGAAACCGTTGC ((.((((....)))).))
Tm [1]: 61 °C
folding enthalpy [2]: -40 kcal/mol

GTAGGGGGAAACCTCTGC (.((.((....)).)).)
Tm [1]: 31.9 °C
folding enthalpy [2]: -16.8 kcal/mol

GCAAACGAAAGTTCATGC ((((((....)))..)))
Tm [1]: 26 °C
folding enthalpy [2]: -11.2 kcal/mol

GTTGTCGGAAACGGTAAC (((..((....))..)))
Tm [1]: 33.1 °C
folding enthalpy [2]: -21.9 kcal/mol

GATCATGCGAAAGCAATC (((..(((....))))))
Tm [1]: 22.5 °C
folding enthalpy [2]: -9.85 kcal/mol

GGACACGAAAGTGTGTCC ((((((....)))..)))
Tm [1]: 55.5 °C
folding enthalpy [2]: -30.6 kcal/mol

GCTGTTGGAAACAGCAGC ((((.((....)).))))
Tm [1]: 63 °C
folding enthalpy [2]: -12.4 kcal/mol

GGTGCCCCGAAAGGGACC (((..(((....))))))
Tm [1]: 47.9 °C
folding enthalpy [2]: -16.2 kcal/mol

GATTCCCGAAAGGGCATC (((.(((....))).)))
Tm [1]: 41.5 °C
folding enthalpy [2]: -20.8 kcal/mol

GGGCAGCGAAAGCTTCCC (((.(((....))).)))
Tm [1]: 55.8 °C
folding enthalpy [2]: -38.7 kcal/mol

GGCCACCCGAAAGGGGCC (((..(((....))))))
Tm [1]: 61.3 °C
folding enthalpy [2]: -23.2 kcal/mol

GCATCAGAAATGATGC ((((((....))))))
Tm [1]: 57.9 °C
folding enthalpy [2]: -38.7 kcal/mol

GGGCGTGGAAACACGTCC ((.((((....)))).))
Tm [1]: 62.1 °C
folding enthalpy [2]: -36.1 kcal/mol

GGGAACGAAAGTTACCCC ((((((....)))..)))
Tm [1]: 53.4 °C
folding enthalpy [2]: -20.2 kcal/mol

GATCTCGGAAACGAGACC (.(((((....))))).)
Tm [1]: 40.7 °C
folding enthalpy [2]: -16.5 kcal/mol

GTCGTCGAAAGACTCGAC ((((((....)))..)))
Tm [1]: 38.6 °C
folding enthalpy [2]: -14.9 kcal/mol

GATCACTCGTGTGATC ((((((....))))))
Tm [1]: 57.1 °C
folding enthalpy [2]: -37.1 kcal/mol

GAGGACGAAAGTCTACTC ((((((....)))..)))
Tm [1]: 36.8 °C
folding enthalpy [2]: -12 kcal/mol

GATCTTTGCTAAGATC ((((((....))))))
Tm [1]: 46 °C
folding enthalpy [2]: -35.8 kcal/mol

GCTTTACGAAAGTATAGC (((.(((....))).)))
Tm [1]: 47 °C
folding enthalpy [2]: -34.1 kcal/mol

GTAGTCCGAAAGGAGTAC (((.(((....))).)))
Tm [1]: 54.1 °C
folding enthalpy [2]: -43.5 kcal/mol

GATCGGGCTGCCGATC ((((((....))))))
Tm [1]: 57.1 °C
folding enthalpy [2]: -46.5 kcal/mol

GTGTGTCGAAAGACGCAC (((.(((....))).)))
Tm [1]: 61.4 °C
folding enthalpy [2]: -37.7 kcal/mol

GCGTGAGAAATCACGC ((((((....))))))
Tm [1]: 69 °C
folding enthalpy [2]: -29.5 kcal/mol

GCTAGCGGAAACGTTGGC ((.(.((....)).).))
Tm [1]: 39.6 °C
folding enthalpy [2]: -24.6 kcal/mol

GCTGGGCGAAAGCGAAGC (((..((....))..)))
Tm [1]: 47.5 °C
folding enthalpy [2]: -20 kcal/mol

GATGTCGGAAACGATGTC ((..(((....)))..))
Tm [1]: 39.9 °C
folding enthalpy [2]: -32.6 kcal/mol

GCTCCCGAAAGGGCTAGC ((((((....)))..)))
Tm [1]: 38.6 °C
folding enthalpy [2]: -12.8 kcal/mol

GGCTGTCGAAAGACCGCC (((.(((....))).)))
Tm [1]: 56.6 °C
folding enthalpy [2]: -36.6 kcal/mol

GGTACCGGAAACGGCACC (((.(((....))).)))
Tm [1]: 52.5 °C
folding enthalpy [2]: -29.9 kcal/mol

GCGTGGCGAAAGCGTCGC (((..((....))..)))
Tm [1]: 58.7 °C
folding enthalpy [2]: -22.6 kcal/mol

GATCTATCCATAGATC ((((((....))))))
Tm [1]: 46.5 °C
folding enthalpy [2]: -38.1 kcal/mol

GCTGTCGGAAACGATGGC ((..(((....)))..))
Tm [1]: 47.8 °C
folding enthalpy [2]: -33.5 kcal/mol

GGTAACGGAAACGCTACC ((((.((....)).))))
Tm [1]: 43.7 °C
folding enthalpy [2]: -29.7 kcal/mol

GGGATGCGAAAGCACCCC (((.(((....))).)))
Tm [1]: 61.4 °C
folding enthalpy [2]: -27.7 kcal/mol

GATCTTCGGAAAGATC ((((((....))))))
Tm [1]: 38.9 °C
folding enthalpy [2]: -29.1 kcal/mol

GTCGGCGAAAGCCCTGAC ((((((....)))..)))
Tm [1]: 35.6 °C
folding enthalpy [2]: -10.4 kcal/mol

GACGTCGGAAACGATGTC (((.(((....))).)))
Tm [1]: 54.7 °C
folding enthalpy [2]: -52.2 kcal/mol

GTTGTCGAAAGACGAAC ((((((....))).)))
Tm [1]: 39.8 °C
folding enthalpy [2]: -17.9 kcal/mol

GGTCGCGGAAACGCAACC (((.(((....))).)))
Tm [1]: 51.6 °C
folding enthalpy [2]: -33.1 kcal/mol

GACGTGGGAAACCATGTC (((.(((....))).)))
Tm [1]: 51.4 °C
folding enthalpy [2]: -42.7 kcal/mol

GCGAGTCGTCGC ((((....))))
Tm [1]: 53.1 °C
folding enthalpy [2]: -22.3 kcal/mol

GCTCCTGGAAACAGGGGC ((.((((....)))).))
Tm [1]: 57.4 °C
folding enthalpy [2]: -39.6 kcal/mol

GCTGAGCGAAAGCATAGC (((..((....))..)))
Tm [1]: 50 °C
folding enthalpy [2]: -18.9 kcal/mol

GGTTGCACGAAAGTGACC (((..(((....))))))
Tm [1]: 34.2 °C
folding enthalpy [2]: -11.2 kcal/mol

GCGATCGGTCGC ((((....))))
Tm [1]: 48.5 °C
folding enthalpy [2]: -31.6 kcal/mol

GTTTTCCGAAAGGACAAC (((.(((....))).)))
Tm [1]: 41.7 °C
folding enthalpy [2]: -25.8 kcal/mol

GCAAGGCGAAAGCCCTGC (((.(((....))).)))
Tm [1]: 50.7 °C
folding enthalpy [2]: -31.3 kcal/mol

GATCCGAGTTCGGATC ((((((....))))))
Tm [1]: 58.5 °C
folding enthalpy [2]: -47.4 kcal/mol

GTTCGCGCGAAAGCGAAC (((..(((....))))))
Tm [1]: 60.5 °C
folding enthalpy [2]: -28.1 kcal/mol

GACGGGCGAAAGCCAGTC (((.(((....))).)))
Tm [1]: 67.9 °C
folding enthalpy [2]: -21.7 kcal/mol

GCATCTCGAAAGAGCTGC (((.(((....))).)))
Tm [1]: 48.2 °C
folding enthalpy [2]: -30.9 kcal/mol

GATCAGAGACTGATC ((((((...))))))
Tm [1]: 48 °C
folding enthalpy [2]: -31.4 kcal/mol

GCGACATTTCGC ((((....))))
Tm [1]: 48.8 °C
folding enthalpy [2]: -22 kcal/mol

GCCTGTACGAAAGTAGGC (((..(((....))))))
Tm [1]: 48.9 °C
folding enthalpy [2]: -29.1 kcal/mol

GGATCACGAAAGTGTTCC (((.(((....))).)))
Tm [1]: 50.8 °C
folding enthalpy [2]: -34.3 kcal/mol

CAATCGAAAGATTG (((((....)))))
Tm [1]: 51.3 °C
folding enthalpy [2]: -22.6 kcal/mol

GATCCAGCTGTGGATC ((((((....))))))
Tm [1]: 50.3 °C
folding enthalpy [2]: -38.8 kcal/mol

GGACACGAAAGTGGCTCC ((((((....)))..)))
Tm [1]: 49 °C
folding enthalpy [2]: -11.8 kcal/mol

GCTCCTGCGAAAGCAAGC (((..(((....))))))
Tm [1]: 26.7 °C
folding enthalpy [2]: -9.07 kcal/mol

GTTGGCGGAAACGTCGAC ((.(.((....)).).))
Tm [1]: 47.6 °C
folding enthalpy [2]: -19.1 kcal/mol

GGCGACGAAAGTCGCGCC ((((((....)))..)))
Tm [1]: 65.8 °C
folding enthalpy [2]: -6.6 kcal/mol

GATCTGATTGCAGATC ((((((....))))))
Tm [1]: 48.2 °C
folding enthalpy [2]: -29.1 kcal/mol
